Assay outcomes deposited in PubChem by Johns Hopkins Ion Channel Center.
Sampled rows, rich in hits. Any-hit rate of the full collection: about 3.7%.
Kir21 block: inhibitors of mouse Kir2.1 inward-rectifier potassium channel | Inward rectifier potassium channel 2 (Mus musculus), P35561 | HEK293-Kir2.1, FluxOR thallium flux fluorescence; active compounds read low | B-score at 10 µM | actives 0.85% (n = 310,000) | AID 1672, 2009;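 active means fluorescence ratio B-score at or below minus 3 SD of library scores, with starting-brightness B-score within 2 SD, cut at about -4.2 in these data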;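 further: channel flux triggered by added potassium and thallium sulfate stimulus; B-score of peak minus minimum fluorescence over baseline after thallium stimulus; more negative B-score means stronger Kir2.1 block with less thallium influx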
KCNQ1 block: inhibitors of human KCNQ1 channel, primary screen, cell-based, thallium flux, high-throughput; actives 1.3% (n = 310,000); Potassium voltage-gated channel subfamily KQT member 1 (Homo sapiens), P51787; CHO-K1 KCNQ1, FluxOR thallium flux fluorescence; active compounds read high; B-score at 10 µM;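 active means compounds whose thallium flux B-score, printed positive for inhibition, exceeds three library SD while starting fluorescence stays within three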;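 further: channel opened by potassium depolarization with thallium stimulus after 20 min compound exposure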
KCNK9 inh: KCNK9 potassium channel inhibitors, primary screen, HEK293 cells, thallium flux. FluxOR thallium flux fluorescence; active compounds read low. AID 488922, 2010. actives 1.2% (n = 310,000). Potassium channel subfamily K member 9 (Homo sapiens), Q9NPC2. B-score at 10 µM;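 active means ratio B-score over 3 SD below the library mean, with starting fluorescence within 5 SD of its mean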;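 further: negative B-score means less thallium flux so channel inhibition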
Target sequence (Q9NPC2 whole entry, looked up): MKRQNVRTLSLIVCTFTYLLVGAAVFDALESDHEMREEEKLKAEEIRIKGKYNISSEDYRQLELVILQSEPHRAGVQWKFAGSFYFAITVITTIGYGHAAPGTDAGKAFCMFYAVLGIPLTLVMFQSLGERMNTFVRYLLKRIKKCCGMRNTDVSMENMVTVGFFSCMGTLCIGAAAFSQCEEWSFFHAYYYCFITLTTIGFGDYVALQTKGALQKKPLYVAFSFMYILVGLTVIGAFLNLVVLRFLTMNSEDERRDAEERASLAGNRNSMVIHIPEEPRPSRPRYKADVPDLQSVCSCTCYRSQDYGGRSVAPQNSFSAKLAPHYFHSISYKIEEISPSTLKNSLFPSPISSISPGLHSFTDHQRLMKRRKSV
KCNQ1 pot: potentiators or activators of KCNQ1 channel, primary screen, cell-based, thallium flux, high-throughput | B-score at 10 µM | actives 0.35% (n = 310,000) | CHO-K1 KCNQ1, thallium flux FluxOR fluorescence; active compounds read high;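 active means fluorescence ratio B-score, a plate-corrected score, at least three library SD, with initial intensity B-score within 5 SD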
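Schedule – 37 °C overnight plating, 90-min dark dye load, 20-min compound pretreatment · System – stable KCNQ1 CHO-K1 line · Probe or stimulus – thallium- and potassium-containing depolarizing buffer · Measured by – kinetic FluxOR fluorescence, 10 s baseline plus 110 s post-stimulus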
KCNK3 block: human KCNK3 channel inhibitors, primary screen, CHO cells, FluxOR thallium flux, B-score; Potassium channel subfamily K member 3 (Homo sapiens), O14649; FluxOR fluorescence; active compounds read low; B-score at 10 µM; actives 0.84% (n = 340,000);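 active means B-score under library mean minus 4 SD, starting fluorescence ratio at most library mean plus 5 SD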;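 further: more negative B-score means stronger inhibition of thallium flux through KCNK3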
hERG protect: hERG rescue from dofetilide block, primary screen, cell-based, CHO-hERG, FluxOR thallium flux, dofetilide IC70. dofetilide IC70 present. activation (rescue from dofetilide block), less the hit threshold, % at 10 µM. actives 0.51% (n = 310,000);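 active means activation above the mean of controls blocked by dofetilide plus 5 SD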;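 further: thallium influx through hERG after potassium depolarization seen as dye fluorescence rise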
KCNK9 inh conf: KCNK9 potassium channel inhibitors, confirmation, HEK293 cells, thallium flux, duplicate; shares compounds with KCNK9 inh; AID 492992, 2010; FluxOR thallium flux fluorescence; actives 43% (n = 4,900); inhibition, % at 10 µM;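 active means thallium signal inhibited by more than 5 SD of the compound-free buffer control wells, on both duplicate plates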;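 further: 0% = assay buffer control wells without compound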
Kir2-1 spec: mouse Kir2.1 channel inhibition, confirmation, selectivity assay for KCNK9 modulator project, cell-based, HEK293, thallium flux | shares compounds with KCNK9 inh | Kir2.1 cells, FluxOR thallium flux fluorescence | inhibition, % at 10 µM | actives 4% (n = 4,900);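 active means thallium signal drop more than 5 SD beyond the mean of the no-compound control wells, seen in both duplicate plates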;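 further: signal is fluorescence rise after thallium addition divided by baseline fluorescence; plate controls were assay buffer only for no effect and full block by chlorpromazine control for full effect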
HEK293 Tl ctr: thallium flux in non-induced HEK293 cells, confirmation, counter-screen for KCNK9 inhibitor project, cell-based, second counter screen, non-induced KCNK9-HEK293 | shares compounds with KCNK9 inh | FluxOR thallium flux | inhibition, % at 10 µM | actives 40% (n = 4,900) | AID 492997, 2010;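 active means thallium signal drop beyond 5 SD of the untreated control mean, on both duplicate plates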;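 further: plate controls were buffer only IC0 wells for no effect and SID17386958 at its maximal inhibitory level for full effect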
Starred values were filed as active, the others as inactive; i = inactive; · = not tested or not shown.

SMILES	Kir21 block	KCNQ1 block	KCNK9 inh	KCNQ1 pot	KCNK3 block	hERG protect	KCNK9 inh conf	Kir2-1 spec	HEK293 Tl ctr
COC(=O)[C@]1(CC(C)C)N[C@H](c2ccc(-c3ccc(F)cc3)c(OC)c2)[C@@H]2C(=O)N(C)C(=O)[C@@H]21	2.4	i	-9.1*	i	i	-4	38%*	i	38%*
Cc1nc(=S)c2c([nH]1)-c1ccccc1CC21CCCCC1	0.09	i	i	i	i	-7	·	·	·
Clc1cccc(-c2cc3nc4c(c(NCc5ccco5)n3n2)CCCC4)c1	-0.82	i	-9.4*	i	i	-12	30%*	i	32%*
CCCc1cc(=O)n2nc(N3CCC(C(=O)Nc4cccc(C(C)=O)c4)CC3)sc2n1	-0.05	i	i	i	i	-6	·	·	·
COc1cccc(Nc2nc(-c3ccc4c(c3)OCCO4)cs2)c1	-0.06	i	i	i	i	-8	i	i	i
COc1cc2c(c(OC)c1OC)C(c1ccc(C)cc1)CC(=O)O2 (centres undefined)	·	·	·	·	i	·	·	·	·
CN(C)c1ccc(C(=O)/C=C/c2cccnc2)cc1	-0.13	i	i	i	i	-4	·	·	·
CN(C)CC/C=C1/c2ccccc2Sc2ccc(Cl)cc21	-4.3*	i	i	i	i	-12	i	i	i
Cc1nc2ccccc2c(=O)n1NC(=O)c1cccc(Cl)c1	-0.34	i	i	i	i	-7	·	·	·
CC(C)COC(=O)c1ccc2c(c1O)C(=O)c1ccccc1C2=O	-1.5	i	i	i	i	-9	·	·	·
COc1ccc2[nH]c(=O)c(C(c3nnnn3C3CCCC3)N(C)C3CCCCC3)cc2c1 (centres undefined)	0.53	i	i	i	i	-16	·	·	·
COc1ccc(C(=O)NNC(=O)CN2CCN(c3nc(-c4ccccc4)cs3)CC2)cc1	-0.02	i	i	i	i	-2	·	·	·
Cc1ccc(C2NC(c3ccc(C)cc3)C(C)C(=NO)C2C)cc1 (centres undefined)	0.81	i	i	i	i	-10	i	i	i
CCOC(=O)c1sc2nc(C)nc(NCc3cccnc3)c2c1C	0.03	i	i	i	i	-6	·	·	·
Cc1ccc(S(=O)(=O)Nc2ccc(S(=O)(=O)Nc3nccs3)cc2)cc1C	·	·	·	·	i	·	·	·	·
COc1cc(C2c3c(oc4ccccc4c3=O)C(=O)N2c2ccc(C)cn2)ccc1O (centres undefined)	0.43	i	i	i	i	-7	·	·	·
CCc1ccccc1NC(=S)N(CCCN(C)C)Cc1cc2cc3c(cc2[nH]c1=O)OCO3	-0.02	i	i	i	i	-7	·	·	·
COc1ccc(CNC(=O)CN(C(=O)CCC(=O)Nc2ccccn2)c2ccc3c(c2)OCO3)cc1	1.4	i	i	i	i	-2	·	·	·
COc1cccc(C(=O)NC23CC4CC(CC(C4)C2)C3)c1	0.64	i	i	i	i	-6	·	·	·
O=C(NC1CCCCC1)C(c1ccccn1)N(C(=O)c1csnn1)C1CCCCC1 (centres undefined)	0.43	i	i	i	i	-9	·	·	·
CCCc1nc(SCC(=O)N2CCCc3ccccc32)c2c(=O)n(C)c(=O)n(C)c2n1	-0.7	i	i	i	i	-26	i	i	i
O=C1COc2ccc(C(=O)COC(=O)Cc3ccsc3)cc2N1	-0.49	i	i	i	i	-11	·	·	·
O=C(c1ccccc1)c1cccc(NC(=O)c2ccco2)c1	-0.12	i	i	i	i	-15	·	·	·
CN(C)c1ccc(CNC(=O)CCS(=O)(=O)c2ccc3c(c2)n(C)c(=O)c(=O)n3C)cc1	-0.46	i	i	i	i	-2	·	·	·
Cc1ccc(NC(=O)C(Nc2cccc(C)c2)c2ccccc2)cc1 (centres undefined)	0.01	i	i	i	i	-10	33%*	i	32%*
SMILES	Kir21 block	KCNQ1 block	KCNK9 inh	KCNQ1 pot	KCNK3 block	hERG protect	KCNK9 inh conf	Kir2-1 spec	HEK293 Tl ctr
O=c1c2ccccc2c(-c2cccc(C(F)(F)F)c2)nn1-c1ccccc1	0.09	i	-8.8*	i	i	-11	38%*	i	43%*
CC(C)Oc1cccc(C(=O)C2CCCN(C(=O)c3ccsc3)C2)c1 (centres undefined)	-0.9	i	i	i	i	-11	i	i	i
Cc1cc(/C=C2/C(=N)N3C(=NC2=O)SN=C3S(C)(=O)=O)c(C)n1-c1ccccc1F	0.09	i	i	i	i	-17	·	·	·
Cc1ccc(SCc2c(-c3ccccc3)nn(C)c2Cl)cc1	-1.4	6*	-8.5*	i	i	-5	42%*	34%*	47%*
COc1ccc(Cl)cc1Nc1nc(-c2sc(NC(=O)C(C)(C)C)nc2C)cs1	0.79	i	i	i	i	-5	·	·	·
CCOC(=O)C(Cc1ccccc1)C(=O)Nc1ccc(NC(=O)C(Cc2ccccc2)C(=O)OCC)cc1 (centres undefined)	0.09	i	i	i	i	-10	·	·	·
